Assay outcomes from PubChem.
Mdm2 MdmX PPI: inhibitors of human Mdm2/MdmX interaction; O15151+Q00987; SaOS-2 split-luciferase Mdm2/MdmX complementation, luminescence; inhibition, % at 8 µM; actives 3% (n = 330,000); AID 485346;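 active = inhibition of at least 50% at 8 µM in the primary screen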
CSC inhib: cancer stem cell inhibition; cancer stem cell-like cells viability, luminescence; inhibition, % at 7.5 µM; actives 1.1% (n = 300,000); AID 2717; in the data active = inhibition above about 75%; inconclusive = no clear call, values can overlap the other calls; tested in HMLE shEcad cells
Beta cell apopt: beta cell apoptosis inhibition; INS-1E cytokine-induced death, ATP luminescence, 48 h; percent of positive-control rescue, neutral wells zero; protection from apoptosis, % (concentration not given with the values); actives 0.8% (n = 300,000);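 active = Every replicate reaches about 75%, or at least half do and their mean reaches it too, limit read from the data; inconclusive = At least half of replicates reach the limit but their mean does not; inactive = Under half of replicates reach the limit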;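 note: 0% = cytokine-treated negative control wells and 100% = positive control rescue; higher means more ATP so stronger rescue from cytokine killing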
T cruzi repl: blocks replication of Trypanosoma cruzi; actives 1.4% (n = 300,000); T. cruzi beta-gal in NIH3T3, luminescence, 90 h; inhibition, % (no concentration beside the values); AID 1885;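 active = mean inhibition across valid replicates above about 55%, limit read from the data; inconclusive = mean below that limit but half or more replicates reach it; inactive = mean below it, under half of replicates reach it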;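 note: signal also drops with host cell toxicity which is not excluded here; 0% = plate median of DMSO wells and 100% = zero luminescence signal; higher percent means less beta-gal luminescence so fewer parasites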
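Incubation – ≥90 h infection period, 3 h prior cell attachment · System – NIH/3T3 fibroblasts plus reporter T. cruzi · Doses – compound pinned at 50 nL/well, DMSO · Read-out basis – percent inhibition of parasite-derived β-gal signal · Signal – luminescent β-galactosidase signal after 60 min lysis · Also added – 5000 T. cruzi trypomastigotes/well · Medium – Low-serum DMEM with 2% FBS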
Calb FLC: C. albicans growth modulation with fluconazole | actives 0.57% (n = 300,000) | C. albicans CaCi-2 (fluconazole-resistant clinical isolate) + fluconazole, Alamar Blue growth, 48 h | growth inhibition, % (no concentration beside the values) | AID 1979;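 active = growth inhibition above about 58% in most replicates, limit read from the data, passing the limit was not always enough; inconclusive = exactly half the replicates above a set limit; inactive = most replicates below a set limit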;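 note: all wells also contain fluconazole at 8 µg/ml as a sub-toxic cotreatment; 0% = median of DMSO wells and 100% = median of geldanamycin control wells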
NALP3 yeast inh: blocks the NALP3 inflammasome reconstituted in yeast | Yeast reconstituted NLRP3/ASC/caspase-1, beta-gal luminescence, 24 h | inhibition, % at 10 µM | actives 0.39% (n = 330,000) | AID 2825;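 active = inhibition of 50% or more; inactive = inhibition below 50%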;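 note: plate controls were induced DMSO wells for no effect and uninduced yeast grown without galactose for full effect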
Mdm2-MdmX conf: human Mdm2/MdmX binding inhibition, confirmed; shares compounds with Mdm2 MdmX PPI; luminescent assay; inhibition, % at 8 µM; actives 55% (n = 10,000); AID 489028; in the data active = inhibition above about 40%
Full FLuc ctr: inhibits full-length luciferase, flagging false Mdm2/MdmX hits | shares compounds with Mdm2 MdmX PPI | SaOS-2 full-length luciferase counterscreen, luminescence | inhibition, % at 8 µM | AID 504607 | actives 77% (n = 6,200);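 active = mean inhibition at 8 µM reaching about 37%, which flags the compound as non-specific, limit read from the data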;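 note: p53-null SaOS-2 cells with luciferase driven by a doxycycline-inducible promoter; compound on cells about two nights before reading with doxycycline added after day one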
* hit, by the source's call; ? = inconclusive; . = no result shown. An excerpt weighted towards active compounds, which were near 5.3% of everything screened.

SMILES | Mdm2 MdmX PPI | CSC inhib | Beta cell apopt | T cruzi repl | Calb FLC | NALP3 yeast inh | Mdm2-MdmX conf | Full FLuc ctr
COc1ccc(-n2c(-c3ccccc3)c[n+]3c2CCC3)cc1 | 32.6 | -6.5 | 46.4 | 12.2 | 1.8 | -9.2 | . | .
CCC(Sc1nc2cc3c(cc2c(=O)n1Cc1ccco1)OCO3)C(=O)Nc1ccccc1OC (centres undefined) | 61.1* | 4.4 | 18.2 | 35.4 | 8.8 | -1.7 | 44.4* | 80.4*
O=C1Nc2ccccc2C1=Nc1ccc(-c2nnc3n2CCCCC3)cc1 | 18.8 | -8.1 | -12.2 | -2.1 | -22.4 | 12.8 | . | .
Cc1ccc(Cl)cc1NC(=O)C(Cc1ccccc1)N1C(=O)C2C3CCC(C3)C2C1=O (centres undefined) | 8.2 | 3.1 | 1.4 | 4.7 | 25.5 | 17.1 | . | .
O=C(NN=Cc1ccc(O)cc1O)c1ccccc1NS(=O)(=O)c1cccs1 | 55.0* | -4.6 | 2.4 | . | . | 17.4 | 37.9 | 46.6*
Cc1ccc2nc(N=C(N)N)nc(C)c2c1 | 51.2* | 7.9 | . | 34.8 | -7.2 | -5.3 | 44.0* | 101.7*
Cc1cc(C)c2sc(NNC(=O)c3ccc(S(=O)(=O)N4CCc5ccccc5C4)cc3)nc2c1 | 82.9* | 102.6* | 101.3* | 58.7* | 7.8 | 10.4 | 85.2* | 42.3*
Cc1cc(NC(=O)CSc2nc3c(sc4ccccc43)c(=O)n2CCCN2CCOCC2)n[nH]1 | 70.1* | 58.2 | 68.3 | -50.2 | -12.8 | 10.3 | 82.4* | 125.3*
COc1ccc(S(=O)(=O)Nc2ccc(Nc3ccccc3)cc2)cc1 | 17.6 | 2.4 | -2.9 | 17.4 | 0.5 | -2.5 | . | .
CCN(CC)C(=O)c1sc2[nH]c(=S)n(-c3ccccc3)c(=O)c2c1C | -11.8 | 0.1 | -5.4 | -11.7 | -3.8 | 12.5 | . | .
Cn1c2ccccc2c(=O)c2ccc(C#CC3(O)CCCCC3)cc21 | 83.1* | 59.4 | 12.9 | 11.3 | -18.9 | 18.3 | 74.5* | 146.4*
Cc1ccc(-c2nn(-c3ccccc3)cc2/C=N/NC(=O)c2ccc(Br)o2)cc1 | 83.1* | 29.3 | 135.6* | 22.9 | -4.1 | 6.3 | 14.1 | .
CCN(CC)c1nc(-c2ccccn2)nc(-c2ccccc2)c1C#N | 58.5* | -14.9 | . | 57.9* | 102.9* | 9.1 | 37.5 | .
COc1ccccc1N/N=C/c1c(CO)cnc(C)c1O | -5.6 | 8.0 | 0.1 | 2.5 | -26.8 | 11.0 | . | .
Cc1sc2nc(SCC(=O)NCc3ccco3)n(CCc3ccccc3)c(=O)c2c1C | 62.9* | 0.4 | 23.7 | 40.5 | -21.4 | -2.4 | 25.1 | .
COc1cc(NC(=O)c2c(OC)cccc2OC)ccc1NC(=O)c1cc2ccccc2o1 | -18.0 | -6.8 | 2.2 | 11.4 | 13.2 | 44.0 | . | .
Cc1sc(N/N=C/c2ccco2)nc1-c1ccccc1 | -37.7 | 32.3 | 3.9 | 25.4 | -2.3 | 26.1 | . | .
CC(=O)N1CCc2c(sc(NC(=O)C3CCN(S(=O)(=O)c4cccs4)CC3)c2C(N)=O)C1 | 2.6 | 30.0 | 7.6 | 4.6 | -2.5 | 15.1 | . | .
O=C(c1ccc(Cl)cc1)C(CN1CCCCC1)c1ccccc1 (centres undefined) | 94.2* | 94.9* | 91.3* | 32.3 | 2.6 | 17.8 | 55.0* | 42.4*
COc1ccc(C(=O)Oc2cc3c4c(c2)C(C)=CC(C)(C)N4C(=O)C3=O)cc1OC | 67.0* | 11.5 | 9.4 | -2.0 | -5.6 | 11.7 | 23.9 | .
CCN1CCN(CCNC(=O)c2ccc3c(c2)N(Cc2ccc(F)cc2)C(=O)/C(=C/c2ccccc2)S3)CC1 | 95.7* | 103.2* | 15.5 | 53.5 | 2.0 | 13.9 | 74.2* | 22.7
COC(=O)c1cc(-c2c(-c3cc(OC)c(OC)c(OC)c3)noc2C)cc([N+](=O)[O-])c1 | 0.2 | 26.4 | -6.3 | 2.2 | 7.3 | 5.0 | . | .
c1ccc(-c2csc3ncnc(NCCCN4CCOCC4)c23)cc1 | 7.6 | -16.4 | -13.2 | 7.5 | 0.5 | 3.7 | . | .
CCC1=Nc2cc(C(=O)NCc3ccco3)ccc2Sc2ccc(C)cc21 | . | 42.5 | 15.8 | 15.6 | 27.3 | . | . | .
C(=N\Nc1nc(Nc2ccccc2)nc(Nc2ccccc2)n1)/c1ccncc1 | 28.8 | 15.4 | -5.1 | 4.8 | 18.4 | 0.5 | . | .
